From ChEMBL document CHEMBL1139225, “Metabolism-based identification of a potent thrombin receptor antagonist” (J Med Chem, 2007)
Values after ≈ are worked out from the molar mass of the structure shown. Active and inactive are the calls of the source. No cut-off for these calls is given here.

Columns and labels:
Platelet = assay: Inhibition of haTRAP-induced platelet aggregation in cynomolgus monkey at 1 mg/kg after 6 hrs; type: functional, organism-based; design: dose 1 mg/kg; details: Macaca fascicularis
Summary of the method: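 Ex-vivo assay in cynomolgus monkeys. The compound was given orally as a single dose (1 mg/kg or 3 mg/kg in 20% HPβCD). Platelet aggregation induced by haTRAP was then measured in samples taken after dosing, at time points up to 24 h.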

[1] = AUC (0-24h) in Sprague-Dawley rat at 300 mg/kg, po after 1 day; type: ADME, organism-based; design: time < 24 hr, dose 300 mg/kg, route oral; details: plasma
Summary of the method: (§1)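 Fed male Sprague Dawley rats, four per group, given the compound orally once daily for 10 consecutive days in 0.4% methylcellulose (100 and 300 mg/kg groups). On day 1 and day 10, plasma concentrations of parent and hydroxylated metabolites were measured at 1, 2, 4, 8, 12 and 24 h, giving AUC(0-24 h) and Cmax.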

[2] = Cmax in Sprague-Dawley rat at 300 mg/kg, po after 10 days; type: ADME, organism-based; design: dose 300 mg/kg, route oral; details: in vivo; summary of the method: as §1
[3] = AUC (0-24h) in cynomolgus monkey at 1 mg/kg, po; type: ADME, organism-based, Macaca fascicularis; design: time < 24 hr, dose 1 mg/kg, route oral; details: plasma
Summary of the method: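 Cynomolgus monkeys received a single oral dose of 1 mg/kg in 20% HPβCD. Blood levels were followed at various time points afterwards.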

[4] = AUC (0-6h) in rat after oral administration; type: ADME, organism-based; design: time < 6 hr, route oral; details: plasma
[5] = target: T1, Proteinase-activated receptor 1 (Homo sapiens, UniProt P25116); assay: Displacement of [3H]haTRAP from PAR1 in human platelet membrane; type: cell membranes
T1 sequence (P25116 whole entry): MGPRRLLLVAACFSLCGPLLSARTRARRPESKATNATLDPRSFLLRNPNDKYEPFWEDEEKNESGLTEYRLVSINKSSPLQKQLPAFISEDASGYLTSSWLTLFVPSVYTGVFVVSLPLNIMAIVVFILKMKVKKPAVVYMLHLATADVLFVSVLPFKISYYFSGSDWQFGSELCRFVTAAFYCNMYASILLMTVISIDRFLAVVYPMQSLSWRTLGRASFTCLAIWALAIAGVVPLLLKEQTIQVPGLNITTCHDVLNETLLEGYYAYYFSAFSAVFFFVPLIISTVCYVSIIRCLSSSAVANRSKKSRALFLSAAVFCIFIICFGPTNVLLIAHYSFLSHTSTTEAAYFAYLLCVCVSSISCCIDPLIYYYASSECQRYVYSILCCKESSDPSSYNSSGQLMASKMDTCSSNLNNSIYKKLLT

[6] = AUC (0-24h) in Sprague-Dawley rat at 300 mg/kg, po after 10 days; type: ADME, organism-based; design: time < 24 hr, dose 300 mg/kg, route oral; details: plasma; summary of the method: as §1
[7] = Cmax in Sprague-Dawley rat at 300 mg/kg, po after 1 day; type: ADME, organism-based; design: dose 300 mg/kg, route oral; details: in vivo; summary of the method: as §1
Rattus norvegicus [8] = assay: Increase in hepatic enzyme CYP2B in Sprague-Dawley rat at 300 mg/kg, po; type: functional
Summary of the method: (§2)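 Ten-day enzyme induction study. Fed male Sprague Dawley rats, four per group, were dosed orally once daily at 100 or 300 mg/kg in 0.4% methylcellulose. Liver/body weight ratio, spectral cytochrome P450, and CYP1A and CYP2B levels were expressed relative to a control group.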

Rattus norvegicus [9] = assay: Increase in liver to body weight ratio in Sprague-Dawley rat at 300 mg/kg, po; type: functional; summary of the method: as §2
Rattus norvegicus [10] = assay: Increase in hepatic enzyme CYP1A in Sprague-Dawley rat at 100 mg/kg, po; type: functional; summary of the method: as §2
Rattus norvegicus [11] = assay: Increase in liver to body weight ratio in Sprague-Dawley rat at 100 mg/kg, po; type: functional; summary of the method: as §2
Rattus norvegicus [12] = assay: Increase in hepatic enzyme CYP2B in Sprague-Dawley rat at 100 mg/kg, po; type: functional; summary of the method: as §2
Rattus norvegicus [13] = assay: Increase in hepatic enzyme CYP1A in Sprague-Dawley rat at 300 mg/kg, po; type: functional; summary of the method: as §2
[14] = Solubility of the compound; type: physicochemical
[15] = AUC (0-6h) in rat at 10 mg/kg, po; type: ADME, organism-based; design: time < 6 hr, dose 10 mg/kg, route oral; details: plasma
Summary of the method: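 Rat oral pharmacokinetics at 10 mg/kg dosed in 20% HPβCD. Plasma exposure was reported as AUC(0-6).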

C[C@H]1OC(=O)[C@@H]2C[C@@H]3C[C@@H](O)CC[C@H]3[C@H](/C=C/c3ccc(-c4cccc(C(F)(F)F)c4)cn3)[C@H]12
Activity (Platelet): Active
AUC(0-t) at 24 h [1]: 18000 ng·h/mL
Cmax [2]: 47000 ng/mL
AUC(0-t) at 24 h [3]: 73 ng·h/mL
AUC(0-t) at 6 h [4]: 3150 ng·h/mL
IC50 [5]: 23 nM
AUC at 24 h [6]: 81000 ng·h/mL
Cmax [7]: 11000 ng/mL

C[C@H]1OC(=O)[C@@H]2C[C@@H]3C[C@H](O)CC[C@H]3[C@H](/C=C/c3ccc(-c4ccc(F)cc4)cn3)[C@H]12
IC50 [5]: 829 nM

C[C@H]1OC(=O)[C@@H]2C[C@@H]3CCCC[C@H]3[C@H](/C=C/c3ccc(-c4cccc(C(F)(F)F)c4)cn3)[C@H]12
Activity (Rattus norvegicus [8]): 21
AUC(0-t) at 24 h [1]: 35000 ng·h/mL
Cmax [2]: 17000 ng/mL
Activity (Rattus norvegicus [9]): 34%
Activity (Rattus norvegicus [10]): 1.8
Activity (Rattus norvegicus [11]): 10%
Activity (Rattus norvegicus [12]): 2.5
Activity (Rattus norvegicus [13]): 3.6
AUC at 24 h [6]: 21000 ng·h/mL
Cmax [7]: 29000 ng/mL

C[C@H]1OC(=O)[C@@H]2C[C@@H]3C[C@H](O)CC[C@H]3[C@H](/C=C/c3ccc(-c4cc(Cl)ccc4Cl)cn3)[C@H]12
IC50 [5]: 97 nM

C[C@H]1OC(=O)[C@@H]2C[C@H]3[C@@H](CCC[C@H]3O)[C@H](/C=C/c3ccc(-c4cccc(C(F)(F)F)c4)cn3)[C@H]12
IC50 [5]: 28 nM

C[C@H]1OC(=O)[C@@H]2C[C@@H]3C[C@H](O)CC[C@H]3[C@H](/C=C/c3ccc(-c4ccccc4F)cn3)[C@H]12
IC50 [5]: 72 nM

C[C@H]1OC(=O)[C@@H]2C[C@@H]3CC(F)(F)CC[C@H]3[C@H](/C=C/c3ccc(-c4ccccc4Cl)cn3)[C@H]12
IC50 [5]: 11 nM

Cc1cccc(-c2ccc(/C=C/[C@H]3[C@@H]4CC[C@@H](O)C[C@H]4C[C@H]4C(=O)O[C@H](C)[C@@H]34)nc2)c1
IC50 [5]: 147 nM

C[C@H]1OC(=O)[C@@H]2C[C@@H]3C[C@H](O)CC[C@H]3[C@H](/C=C/c3ccc(-c4cccc(Cl)c4)cn3)[C@H]12
IC50 [5]: 38.5 nM

C[C@H]1OC(=O)[C@@H]2C[C@@H]3CC(F)(F)CC[C@H]3[C@H](/C=C/c3ccc(-c4cccc(F)c4)cn3)[C@H]12
IC50 [5]: 15 nM

C[C@H]1OC(=O)[C@@H]2C[C@@H]3CC(F)(F)CC[C@H]3[C@H](/C=C/c3ccc(-c4cccc(Cl)c4)cn3)[C@H]12
solubility [14]: 5 µM (≈ 2.29 µg/mL)
AUC(0-t) at 6 h [15]: 1200 ng·h/mL
IC50 [5]: 12 nM

Cc1ccccc1-c1ccc(/C=C/[C@H]2[C@@H]3CC[C@@H](O)C[C@H]3C[C@H]3C(=O)O[C@H](C)[C@@H]23)nc1
IC50 [5]: 70 nM
